Source: ChEMBL document CHEMBL2413074, “Structure-based drug design using GPCR homology modeling: toward the discovery of novel selective CysLT2 antagonists” (Eur J Med Chem, 2013)

Key:
Type in all cases: functional, cell-based
[1] = biological target: T1, Cysteinyl leukotriene receptor 1 (Homo sapiens) (UniProt Q9Y271); assay: Antagonist activity at CysLT1 receptor (unknown origin) expressed in human dU937 cells assessed as reduction in LTD4-induced cytosolic free Ca2+ level at 1 uM after 30 mins by fluorescence assay relative to control
T1 sequence (whole entry): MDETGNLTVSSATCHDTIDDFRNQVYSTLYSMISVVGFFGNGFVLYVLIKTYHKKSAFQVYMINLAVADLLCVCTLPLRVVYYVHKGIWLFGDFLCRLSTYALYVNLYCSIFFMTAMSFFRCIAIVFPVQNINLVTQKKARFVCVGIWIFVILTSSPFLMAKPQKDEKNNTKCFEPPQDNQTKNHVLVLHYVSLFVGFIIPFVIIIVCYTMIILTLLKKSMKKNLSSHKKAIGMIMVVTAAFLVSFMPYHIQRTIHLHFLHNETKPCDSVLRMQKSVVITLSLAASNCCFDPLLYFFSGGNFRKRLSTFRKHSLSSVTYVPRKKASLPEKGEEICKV

[2] = biological target: T2, Cysteinyl leukotriene receptor 2 (Homo sapiens) (UniProt Q9NS75); assay: Antagonist activity at human recombinant CysLT2 receptor expressed in human HEK293 cells assessed as reduction in LTD4-induced cytosolic free Ca2+ level at 1 uM after 30 mins by fluorescence assay relative to control
T2 sequence (whole entry): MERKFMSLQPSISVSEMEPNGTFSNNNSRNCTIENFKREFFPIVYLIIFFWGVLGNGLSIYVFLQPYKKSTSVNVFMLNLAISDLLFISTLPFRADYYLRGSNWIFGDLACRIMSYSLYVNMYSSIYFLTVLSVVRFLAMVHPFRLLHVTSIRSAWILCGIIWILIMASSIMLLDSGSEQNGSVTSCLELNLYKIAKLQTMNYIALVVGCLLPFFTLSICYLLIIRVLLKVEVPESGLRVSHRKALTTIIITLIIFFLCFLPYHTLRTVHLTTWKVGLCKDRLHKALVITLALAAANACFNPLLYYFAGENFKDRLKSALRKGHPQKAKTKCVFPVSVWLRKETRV
Outline: (§1)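 HEK293 cells stably transfected with pcDNA3.1(+)-hCysLT2 were grown at 37 °C in 5% CO2 and plated. After 24 h they were preincubated for 30 min in BSS with or without test compound. Cells were then stimulated with LTD4, with ATP as a positive stimulus. The response was taken as peak minus basal and expressed as % of BSS-only control.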

[3] = biological target: T3, Cysteinyl leukotriene receptor 2 (Homo sapiens, UniProt Q9NS75); assay: (§2) Antagonist activity at human recombinant CysLT2 receptor expressed in human HEK293 cells assessed as reduction in LTD4-induced cytosolic free Ca2+ level after 30 mins by fluorescence assay relative to control
T3 sequence (Q9NS75 whole entry): T2 sequence (whole entry)
Outline: as §1, with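 “stimulus. [Ca2+]i fluorescence was read at 37 °C (ex 485/em 525 nm).” for “stimulus.”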

[4] = biological target: T2, Cysteinyl leukotriene receptor 2 (Homo sapiens); assay: as §2
Outline: as §1, with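 “stimulus. [Ca2+]i fluorescence was read at 37 °C (ex 485/em 525 nm).” for “stimulus.”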

SMILES | inhibition [1] [%] | inhibition [2] [%] | IC50 [3] [µM] | Activity [4] | Imax [4] [%]
CCCCCCCCCCCCOc1ccc(/C=C/C(=O)c2cc(C(=O)O)ccc2OCC(=O)O)cc1 | 35.7 | – | – | – | –
CCCCCCCCCCCCOc1cccc(/C=C/C(=O)c2cc(C(=O)O)ccc2OCC(=O)O)c1 | 4.8 | 70.5 | 0.25 | Dose-dependent effect | 80.5
N#CCOc1cc(C(=O)O)ccc1C(=O)/C=C/c1ccc(OCCCCOc2ccc(Cl)cc2)cc1 | – | 10.4 | – | – | –
O=C(O)COc1ccc(C(=O)O)cc1C(=O)/C=C/c1ccc(OCCCCOc2ccc(Cl)cc2)cc1 | 7 | 44 | 7.5 | Dose-dependent effect | 72.8
CCCCCCCCCCCCOc1ccc(/C=C/C(=O)c2ccc(C(=O)O)cc2OCC(=O)O)cc1 | 10.6 | – | – | – | –
CCCCCCCCOc1ccc(/C=C/C(=O)c2ccc(C(=O)O)cc2OCC(=O)O)cc1 | 8.6 | – | – | – | –
